NTR1 agonist: agonists of human NTR1, primary screen, imaging, U2OS cells, beta-arrestin-GFP, high content | Neurotensin receptor type 1 (Homo sapiens), P30989 | 0.17% of 330,000 active | activation, % at 20 µM | AID 493036, 2011 | NTR1-U2OS beta-arrestin-GFP spot imaging, agonist mode;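 active = activation at or above 40% of the spot to cytoplasm intensity ratio, with at least 20 cells analyzed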;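 note: 0% = DMSO without peptide and 100% = 100 nM NTR1 peptide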
Target sequence (P30989 whole entry, looked up): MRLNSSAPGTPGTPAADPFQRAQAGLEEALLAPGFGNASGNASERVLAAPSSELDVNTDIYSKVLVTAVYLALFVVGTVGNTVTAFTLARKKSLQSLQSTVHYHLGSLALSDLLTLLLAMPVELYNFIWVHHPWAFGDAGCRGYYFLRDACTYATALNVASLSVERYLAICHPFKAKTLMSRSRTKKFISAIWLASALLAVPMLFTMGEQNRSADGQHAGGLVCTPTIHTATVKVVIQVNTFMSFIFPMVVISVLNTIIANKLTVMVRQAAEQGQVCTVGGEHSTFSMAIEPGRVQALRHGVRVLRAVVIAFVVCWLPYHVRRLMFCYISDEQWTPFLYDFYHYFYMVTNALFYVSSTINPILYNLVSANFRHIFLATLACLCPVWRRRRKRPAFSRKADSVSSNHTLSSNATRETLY
CaV13 ICDI inh: Primary screen for inhibitors of IQ motif and Ca2+-dependent inactivation inhibitor domain binding in CACNA1D, Förster resonance energy transfer in living cells, … | HEK cells, CFP/YFP FRET ICDI-IQ, plate reader, 10 min; percent FRET-ratio fall versus neutral wells | inhibition, % at 12.3 µM | 0.098% of 340,000 active | AID 743397;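 active = mean replicate inhibition of at least 30% and at least 1% of replicates passing that level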;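 note: 0% = median of the neutral control wells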
V-ATPase pHluor: regulators of yeast V-ATPase proton pumping, primary screen, pHLuorin cytosolic pH fluorescence. response, % at 10 µM. 0.37% of 350,000 active. S. cerevisiae; in the data active = response mostly above about 7.3%, no sharp cut-off; inactive = mostly below about 5.4%; note: actives read high
Vif inh: HIV Vif self-association inhibitors, primary screen, imaging, HEK293T, single point; HEK293T cells, Vif self-association by quenched fluorescence, 24 h; inhibition, % at 7.49 µM; 0.35% of 340,000 active; AID 602346, 2012; in the data active = inhibition above about 50%, passing the limit was not always enough
SR-BI DiI-HDL act: activators of SR-BI mediated DiI-HDL uptake, primary screen, ldlA[mSR-BI] CHO cells, DiI fluorescence; AID 504775, 2011; 3 h; 100 = double the neutral-control signal; activation, % at 12.5 µM; 0.096% of 320,000 active;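 active = mean replicate activation of at least 60% and every replicate at or above 60%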;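 note: 0% = median plate neutral-control signal and 100% = twice that signal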
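Test system: SR-BI-overexpressing, LDLR-lacking CHO cells; Medium: Ham's F12 with 0.5% BSA, HEPES 25 mM, pH 7.4; Schedule: 3 h, 37 °C; Technique: bottom-read fluorescence, 550/595 nm.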
SR-BI DiI inh: inhibitors of SR-BI mediated HDL lipid uptake, primary screen, ldlA[mSR-BI] cells, fluorescence, single point. Scavenger receptor class B member 1 (Mus musculus), Q61009. ldlA[mSR-BI] CHO cells, DiI-HDL uptake fluorescence, 3 h. inhibition, % at 12.5 µM. 0.96% of 320,000 active. AID 488896, 2010;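 active = mean replicate inhibition of at least 70% and a set share of replicates each scoring 70 or more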;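 note: 0% = median of neutral control wells and 100% = median of positive control wells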
An asterisk follows results filed as active; · = not tested or not shown; + = active, no number. A selection: hits, their analogues and other compounds. The true share with any hit is near 1.7%.

SMILES | NTR1 agonist | CaV13 ICDI inh | V-ATPase pHluor | Vif inh | SR-BI DiI-HDL act | SR-BI DiI inh
O=C1S/C(=C/c2ccccc2F)C(=O)N1CCN=C1NS(=O)(=O)c2ccccc21 | -1 | -15 | -3 | 5 | 20 | -20
CN(C)c1ccc(CC(=O)N2CCCCC2c2cc(C(=O)Nc3ccccc3)no2)cc1 (stereo not given) | · | -6 | · | 22 | · | ·
COc1ccccc1CN(C)C(=O)COC(=O)c1cc(C)oc1C | 0 | -6 | 9 | -4 | 2 | -2
COc1ccc(C)cc1Nc1n[n+](-c2ccccc2)c(-c2ccc(N(C)C)cc2)s1 | -3 | -5 | -2 | · | -73 | 73*
OCCNC(=S)c1ccccc1 | -1 | -6 | -4 | 18 | 8 | -8
CN(C)c1ccc(C(=O)C=Cc2ccc([N+](=O)[O-])cc2)cc1 | · | -16 | 3 | 2 | · | ·
O=C(CCSc1ccc(F)cc1)NNC(=O)c1ccccc1Cl | 2 | -5 | -2 | 4 | 4 | -4
COC(=O)c1c(C(C)=O)c(C)n(C)c1C | -1 | -3 | -5 | 4 | 12 | -12
COc1ccc(NC(=O)c2cc(-c3ccccc3)nc3c2cnn3C(C)C)cc1 | 1 | -14 | -2 | -2 | -82 | 82*
c1ccc(CN=C2NN=C(c3cc4ccccc4o3)CS2)cc1 | 0 | -4 | -3 | 8 | 1 | -1
Cc1ccc(C)c(N=Nc2nc3ccccc3n2C)c1 | 4 | · | 1 | -7 | -37 | 37
Cc1cc(/C=N/NC(=O)COc2cccc3cccnc23)c(C)n1-c1ccc(O)cc1 | 5 | -6 | 0 | 19 | 9 | -9
Cc1ccn2c(/C=N/OCc3cccc(F)c3)c(-c3ccc(Cl)cc3)nc2c1 | 4 | · | 6 | 2 | -78 | 78*
O=C1COc2ccc(C(=O)COC(=O)c3cnc(Cl)c(Cl)c3)cc2N1 | 12 | -4 | -1 | 2 | 16 | -16
COC(=O)C1=C(C)N(Cc2ccco2)C(=O)/C1=C\c1ccc(N(C)C)cc1 | 2 | -6 | 2 | 71* | -22 | 22
Cc1ccc(NC(=O)c2ccc(NCC3CCCO3)c([N+](=O)[O-])c2)cc1Cl (stereo not given) | 20 | 0 | -5 | 11 | -61 | 61
COc1ccc(COc2cc(-c3cccc(OC)c3)nc3ccc(NC(=O)c4ccc(OC)cc4)cc23)cc1 | 1 | -4 | -4 | 2 | -73 | 73*
CCn1c(SCc2ccc(C(=O)Nc3nccs3)cc2)nnc1-c1ccc(NC(C)=O)cc1 | 0 | · | 5 | -13 | -22 | 22
c1ccc(CN2CCN(c3nc(NCc4ccco4)c4ccccc4n3)CC2)cc1 | 44* | -7 | -1 | -6 | -22 | 22
COc1ccc(C(=O)NNC(=S)NC(=O)/C=C/c2cccs2)cc1 | 0 | -3 | -2 | 13 | -1 | 1
CC(C)(C)c1ccc(NC(=O)COC(=O)C2(C)CC2(Cl)Cl)cc1 (stereo not given) | 10 | -17 | 0 | · | -13 | 13
O=C(Nc1ccc(S(=O)(=O)Nc2nccs2)cc1)C1CC(=O)N(c2ccc(Cl)cc2)C1 (stereo not given) | -1 | -3 | -1 | 35 | · | ·
Cn1c(-c2ccccc2)cc2c3no[n+]([O-])c3ccc21 | 1 | · | 0 | 61* | -55 | 55
OCCN1CCN(c2nc(-c3ccccc3)nc3c2oc2ccccc23)CC1 | 16 | · | -1 | 66* | -15 | 15
CCOC(=O)N/N=C/c1cn(CCCOc2ccc(C)cc2)c2ccccc12 | -2 | -3 | -10 | 5 | -72 | 72*
SMILES | NTR1 agonist | CaV13 ICDI inh | V-ATPase pHluor | Vif inh | SR-BI DiI-HDL act | SR-BI DiI inh
Cc1cc2cc(C#N)c(SCC(=O)Nc3nonc3C)nc2cc1C | 0 | -10 | 9 | 79* | -7 | 7
Cc1nn(CC(=O)NC(=O)c2ccccc2)c(C)c1[N+](=O)[O-] | -1 | -7 | -2 | 54* | 13 | -13
O=C(O)c1ccc(OCc2ccc(C(=O)O)o2)cc1 | -1 | -4 | 2 | -3 | -5 | 5
O=C(NCc1ccco1)c1cc2nc(-c3ccc4c(c3)OCO4)cc(C(F)(F)F)n2n1 | 5 | -9 | 1 | 6 | -72 | 72*
N#Cc1ccc(OCC(=O)Nc2ccc3[nH]c(=O)[nH]c3c2)cc1 | 0 | -7 | -2 | 2 | 10 | -10
COc1ccccc1NC(=O)Nc1nc(CC(=O)NCc2c(F)cccc2F)cs1 | 3 | · | -1 | -3 | -72 | 72*
O=C1c2ccccc2-c2cccc(C(=O)N3CCCCCC3)c21 | 1 | -2 | 1 | 28 | 20 | -20
CC(O)CN(C)CC/C=C1/c2ccccc2CSc2ccccc21 (stereo not given) | 3 | -7 | -1 | 86* | 2 | -2
Cc1ccc(-c2nc(N/N=C/c3cccc([N+](=O)[O-])c3)c3ccccc3n2)cc1 | 14 | -8 | 0 | 6 | -74 | 74*
Cc1cccn2c(=O)c3cc(C(=O)NCCN4CCOCC4)c(=N)n(CCc4ccccc4)c3nc12 | 2 | 34* | -9 | 1 | · | ·
Nc1[nH]c(C(=O)c2ccc(Cl)cc2)c(-c2ccc(Br)cc2)c1C(=O)c1c[nH]c2ccc(F)cc12 | · | -6 | · | · | · | ·
C=C[C@@]1(C)CC(=O)[C@]2(O)[C@@]3(C)[C@@H](O)CCC(C)(C)[C@@H]3[C@H](OC(C)=O)[C@H](O)[C@@]2(C)O1 | -1 | · | 0 | 82* | -25 | 25
Cc1ccccc1OCC(=O)NC1=NCCS1 | 2 | -4 | 17* | -4 | 1 | -1
COc1ccc(C(=O)CSc2nnc(CN3CCCCC3)n2-c2ccc(F)cc2)cc1 | 1 | -19 | 2 | -3 | -38 | 38
COc1ccc(S(=O)(=O)N2CCOCC2)cc1NC(=O)c1cc2c(s1)CCCC2 | 1 | -18 | 2 | 5 | -29 | 29
CCCCn1c(N)c(N(CCOC)C(=O)c2cc(C)oc2C)c(=O)[nH]c1=O | -1 | -7 | 0 | 2 | 11 | -11
O=C(O)c1ccc(-c2ccc(/C=C3\NC(=O)N(Cc4ccc(Cl)cc4)C3=O)o2)cc1 | · | 48* | 1 | 2 | · | ·
CCOC(=O)N1CCN(C(=O)CSCC(=O)Nc2nc(-c3ccc(-c4ccccc4)cc3)cs2)CC1 | 9 | -6 | 2 | -6 | -85 | 85*
COc1cc(C(=O)OCCCN2CCCN(CCCOC(=O)c3cc(OC)c(OC)c(OC)c3)CC2)cc(OC)c1OC | 3 | -6 | -4 | 3 | -81 | 81*
C[C@@H]1CN([C@@H](C)CO)C(=O)Cc2cc(NC(=O)Nc3ccc(C(F)(F)F)cc3)ccc2O[C@@H]1CN(C)S(=O)(=O)c1ccc(Cl)cc1 | 12 | -10 | -3 | 8 | 90* | -90
COC(=O)CCCn1cc(CN2CC(N(C)C)CS2(=O)=O)nn1 (stereo not given) | · | -9 | · | · | · | ·
